# Results taken from ChEMBL document CHEMBL2034822, “HPLC-ESIMS(n) profiling, isolation, structural elucidation, and evaluation of the antioxidant potential of phenolics from Paepalanthus geniculatus” (J Nat Prod, 2012).
# The source made the active and inactive calls. No cut-off for these calls is given here.
# Tests used:
# PC-3 [1] = experiment: Cytotoxicity against human PC3 cells; assay type: cell-based
# PC-3 [2] = experiment: Antioxidant activity in human PC3 cells assessed as decrease in t-BuOOH-induced ROS elevation at 1 to 10 uM incubated for 24 hrs prior to t-BuOOH-challenge measured after 30 mins by dichlorofluorescein-based flow cytometric analysis; assay type: functional, cell-based
# Procedure, shortened: (§1)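 PC3 cells grown in DMEM with 2 mM L-glutamine, 10% heat-inactivated FBS and 1% pen/strep at 37 °C, then exposed to compound for 24 h. Exposed to 300 μM t-BuOOH for 30 min at 37 °C, washed, resuspended at 2 × 10^5 cells/ml in HBSS with 10 μM DCFH-DA for 20 min at 37 °C. DCF read by flow cytometry (FL1-H). Mean ± SEM of three experiments in triplicate; ANOVA with Bonferroni.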
# [3] = Antioxidant activity against ABTS radical assessed as trolox equivalents by TEAC assay; assay type: functional
# Procedure, shortened: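 ABTS radical cation diluted in PBS pH 7.4 to A734 0.70, equilibrated at 30 °C, then added to sample solutions in MeOH at 0.3, 0.5, 1 and 1.5 concentration. Inhibition of A734 versus MeOH blank, run in triplicate, plotted against concentration alongside Trolox standard. TEAC = Trolox concentration equivalent in capacity to 1 mM compound.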
# PC-3 [4] = experiment: Antioxidant activity in human PC3 cells assessed as decrease in t-BuOOH-induced ROS elevation at 10 uM incubated for 24 hrs prior to t-BuOOH-challenge measured after 30 mins by dichlorofluorescein-based flow cytometric analysis; assay type: functional, cell-based; procedure, shortened: as §1
Structure (SMILES),Activity (PC-3 [1]),Activity (PC-3 [2]),Activity [3] [mM],Activity (PC-3 [4])
COc1c(O)cc2oc(-c3ccc(O)cc3)c(O[C@@H]3O[C@H](CO[C@@H]4O[C@@H](C)[C@H](O)[C@@H](O)[C@H]4OC(C)=O)[C@@H](O)[C@H](O)[C@H]3O)c(=O)c2c1O,Non-toxic,inactive,1,
COc1cc(/C=C/C(=O)OC[C@H]2O[C@@H](Oc3c(-c4ccc(O)cc4)oc4cc(O)c(OC)c(O)c4c3=O)[C@H](O)[C@@H](O)[C@@H]2O)ccc1O,Non-toxic,inactive,0.984,
COc1cc(O[C@H]2O[C@H](CO[C@@H]3O[C@H](CO)[C@@H](O)[C@@H](O)[C@H]3O)[C@@H](O)[C@H](O)[C@H]2O)c2c(O)c3c(=O)oc(C)cc3c(OC)c2c1,Non-toxic,inactive,0.57,
COc1c2cc(O)cc(O[C@@H]3O[C@H](CO[C@@H]4O[C@H](CO)[C@@H](O)[C@H](O)[C@H]4O)[C@@H](O)[C@H](O)[C@H]3O)c2c(O)c2c(=O)oc(C)cc12,Non-toxic,inactive,1.04,
COc1c(O)cc2oc(-c3ccc(O)cc3)c(O[C@@H]3O[C@H](CO[C@@H]4O[C@@H](C)[C@H](O)[C@@H](OC(C)=O)[C@H]4OC(C)=O)[C@@H](O)[C@H](O)[C@H]3O)c(=O)c2c1O,Non-toxic,inactive,1.4,
O=c1c(O)c(-c2ccc(O)c(O)c2)oc2cc(O)cc(O)c12,,,1.87,
O=c1c(O[C@@H]2O[C@H](CO)[C@@H](O)[C@H](O)[C@H]2O)c(-c2ccc(O)c(O)c2)oc2cc(O)cc(O)c12,,,1.78,
COc1c(O)cc2oc(-c3ccc(O)cc3)c(O[C@@H]3O[C@H](COC(=O)/C=C/c4ccc(O)cc4)[C@@H](O)[C@H](O)[C@H]3O)c(=O)c2c1O,Non-toxic,inactive,1.28,
COc1c2cc(O)cc(O[C@@H]3O[C@H](CO)[C@@H](O)[C@H](O)[C@H]3O)c2c(O)c2c(=O)oc(C)cc12,Non-toxic,inactive,0.898,
COc1c(O)cc2oc(-c3ccc(O)c(O)c3)c(O[C@@H]3O[C@H](CO[C@@H]4O[C@@H](C)[C@H](OC(C)=O)[C@@H](O)[C@H]4O)[C@@H](O)[C@H](O)[C@H]3O)c(=O)c2c1O,Non-toxic,,2.16,Active
COc1c(O)cc2oc(-c3ccc(O)c(O)c3)c(O[C@@H]3O[C@H](CO[C@@H]4O[C@@H](C)[C@H](O)[C@@H](O)[C@H]4O)[C@@H](O)[C@H](O)[C@H]3O)c(=O)c2c1O,Non-toxic,,2.02,Active
COc1c(O)cc2oc(-c3ccc(O)cc3)c(O[C@@H]3O[C@H](COC(=O)[C@H]4[C@H](c5ccc(O)cc5)[C@H](C(=O)OC[C@H]5O[C@@H](Oc6c(-c7ccc(O)cc7)oc7cc(O)c(OC)c(O)c7c6=O)[C@H](O)[C@@H](O)[C@@H]5O)[C@H]4c4ccc(O)cc4)[C@@H](O)[C@H](O)[C@H]3O)c(=O)c2c1O [GENICULATIN],Non-toxic,inactive,0.738,
COc1cc(O[C@H]2O[C@H](CO[C@H]3O[C@H](CO)[C@@H](O)[C@H](O)[C@H]3O)[C@@H](O)[C@H](O)[C@H]2O)c2c(O)c3c(=O)oc(C)cc3c(OC)c2c1,Non-toxic,inactive,0.706,
O=c1c(O[C@@H]2O[C@H](CO)[C@@H](O)[C@H](O)[C@H]2O)c(-c2ccc(O)cc2)oc2cc(O)cc(O)c12,,,1.18,
COc1c(O)cc2oc(-c3ccc(O)cc3)c(O[C@@H]3O[C@H](CO[C@@H]4O[C@@H](C)[C@H](O)[C@@H](O)[C@H]4O)[C@@H](O)[C@H](O)[C@H]3O)c(=O)c2c1O,Non-toxic,,2.06,Active
COc1c(O)cc2oc(-c3ccc(O)cc3)c(O[C@@H]3O[C@H](CO)[C@@H](O)[C@H](O)[C@H]3O)c(=O)c2c1O,Non-toxic,inactive,1.27,
COc1c(O)cc2oc(-c3ccc(O)cc3)c(O[C@@H]3O[C@H](CO[C@@H]4O[C@@H](C)[C@H](OC(C)=O)[C@@H](O)[C@H]4O)[C@@H](O)[C@H](O)[C@H]3O)c(=O)c2c1O,Non-toxic,inactive,0.968,
COc1cc2oc(-c3ccc(O)c(O)c3)c(O[C@@H]3O[C@H](CO[C@@H]4O[C@@H](C)[C@H](O)[C@@H](O)[C@H]4O)[C@@H](O)[C@H](O)[C@H]3O)c(=O)c2c(O)c1O,Non-toxic,inactive,1.54,
COc1c(O)cc2oc(-c3ccc(O)c(O)c3)c(O[C@@H]3O[C@H](CO)[C@@H](O)[C@H](O)[C@H]3O)c(=O)c2c1O,Non-toxic,inactive,0.525,
COc1c(O)cc2oc(-c3ccc(O)c(O)c3)c(O[C@@H]3O[C@H](CO[C@@H]4O[C@@H](C)[C@H](OC(C)=O)[C@@H](O)[C@H]4OC(C)=O)[C@@H](O)[C@H](O)[C@H]3O)c(=O)c2c1O,Non-toxic,inactive,1.21,
COc1c(O)cc2oc(-c3ccc(O)c(O)c3)c(O[C@@H]3O[C@H](CO[C@@H]4O[C@@H](C)[C@H](O)[C@@H](O)[C@H]4OC(C)=O)[C@@H](O)[C@H](O)[C@H]3O)c(=O)c2c1O,Non-toxic,inactive,1.37,
COc1c(O)cc2oc(-c3ccc(O)cc3)c(O[C@@H]3O[C@H](CO)[C@@H](O)[C@H](O)[C@H]3O[C@@H]3O[C@@H](C)[C@H](O)[C@@H](O)[C@H]3O)c(=O)c2c1O,Non-toxic,inactive,1.53,
